One assay has as its system BMDM. In words: Inhibition of pyroptosis in LPS-primed C57BL/6 mouse primary BMDM assessed as reduction in nigericin-induced cell death by Alamar blue assay. It is filed as functional, cell-based. The gist of the method: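 Primary murine macrophages primed with LPS and stimulated with nigericin across a dose range. IL-1β release, LDH release and Alamar blue measured. Means ± SE, ≥3 experimental replicates.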

In assay [1] the target is T1, Gastrin/cholecystokinin type B receptor (Mus musculus) (UniProt P56481).
T1 sequence (whole entry): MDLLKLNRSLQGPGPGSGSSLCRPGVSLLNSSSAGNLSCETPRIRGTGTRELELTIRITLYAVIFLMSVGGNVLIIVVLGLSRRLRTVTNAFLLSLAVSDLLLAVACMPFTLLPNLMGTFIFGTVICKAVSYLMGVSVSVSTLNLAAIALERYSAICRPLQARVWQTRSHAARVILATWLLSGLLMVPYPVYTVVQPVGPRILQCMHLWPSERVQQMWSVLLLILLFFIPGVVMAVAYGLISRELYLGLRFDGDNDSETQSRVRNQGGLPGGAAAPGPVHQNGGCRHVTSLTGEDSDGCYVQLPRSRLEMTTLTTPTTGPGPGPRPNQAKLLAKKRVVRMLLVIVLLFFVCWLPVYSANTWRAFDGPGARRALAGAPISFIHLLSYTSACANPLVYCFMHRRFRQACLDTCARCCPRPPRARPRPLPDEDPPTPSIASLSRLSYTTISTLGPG
Put plainly: Antagonist activity at CCKB receptor in immortalized mouse […] cells assessed as inhibition of nigericin-induced pyroptosis at 5 uM. It is filed as cell-based. As to conditions: J774.A1. A digest of the protocol:
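CCKB antagonists netazepide and proglumide were given to immortalized macrophages, with pyroptosis induced by nigericin.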

Assay [2] has as its target T2, Gasdermin-D (Mus musculus) (UniProt Q9D8T2).
T2 sequence (whole entry): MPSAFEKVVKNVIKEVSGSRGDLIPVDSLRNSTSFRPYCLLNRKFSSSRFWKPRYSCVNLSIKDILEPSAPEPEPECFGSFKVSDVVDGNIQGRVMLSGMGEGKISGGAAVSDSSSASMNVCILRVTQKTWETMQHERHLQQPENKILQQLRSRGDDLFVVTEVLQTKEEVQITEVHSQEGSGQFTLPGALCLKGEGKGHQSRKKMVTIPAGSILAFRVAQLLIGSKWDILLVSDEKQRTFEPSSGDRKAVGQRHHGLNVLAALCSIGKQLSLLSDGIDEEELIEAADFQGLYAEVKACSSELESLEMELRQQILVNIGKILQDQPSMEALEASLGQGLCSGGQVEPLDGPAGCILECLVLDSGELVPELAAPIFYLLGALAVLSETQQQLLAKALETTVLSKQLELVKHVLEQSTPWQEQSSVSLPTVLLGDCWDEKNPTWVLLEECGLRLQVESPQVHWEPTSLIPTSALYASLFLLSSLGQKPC
In words: Inhibition of GSDMD cytosol-plasma membrane translocation in LPS-primed C57BL/6 mouse primary BMDM at 5 uM followed by nigericin stimulation by immunofluorescence assay. A digest of the protocol:
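Macrophages were LPS-primed, then stimulated with nigericin, in immortalized and primary cells. Anti-GSDMD immunofluorescence, with line-intensity histograms of cytosol versus plasma-membrane localization. Mean ± SEM, n ≥ 3 independent experiments.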

The next assay has as its system J774.A1. In words: Inhibition of pyroptosis in LPS-primed immortalized mouse […] cells assessed as reduction in flagellin-induced […] secretion by ELISA. In kind it is functional, cell-based. The gist of the method:
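J774A.1 cells stimulated with flagellin or poly(dA:dT). IL-1β release measured by ELISA. Mean ± SEM, n ≥ 3 independent experiments.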

The next assay concerns the target T3, Caspase-4 (Mus musculus) (UniProt P70343).
T3 sequence (whole entry): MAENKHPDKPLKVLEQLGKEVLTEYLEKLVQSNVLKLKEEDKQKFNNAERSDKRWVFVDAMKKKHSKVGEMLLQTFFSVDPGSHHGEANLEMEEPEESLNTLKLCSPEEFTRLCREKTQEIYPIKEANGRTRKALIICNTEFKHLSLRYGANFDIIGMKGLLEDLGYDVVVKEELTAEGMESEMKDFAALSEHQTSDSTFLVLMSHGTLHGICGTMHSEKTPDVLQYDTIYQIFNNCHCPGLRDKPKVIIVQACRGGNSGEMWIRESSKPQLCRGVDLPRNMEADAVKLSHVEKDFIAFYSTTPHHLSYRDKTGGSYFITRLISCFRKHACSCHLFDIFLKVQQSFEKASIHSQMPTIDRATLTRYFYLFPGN
Put plainly: Inhibition of pyroptosis-inducing caspase-11 in LPS-primed immortalized mouse […] cells assessed as cell death at 5 uM by LDH assay. In kind it is cell-based. As to conditions: J774.A1. The gist of the method:
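Cell death induced by cytoplasmic LPS in J774A.1 cells, measured by LDH release. Mean ± SEM, n ≥ 3.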

The target in another assay is T4, Caspase-1 (Homo sapiens) (UniProt P29466).
T4 sequence (whole entry): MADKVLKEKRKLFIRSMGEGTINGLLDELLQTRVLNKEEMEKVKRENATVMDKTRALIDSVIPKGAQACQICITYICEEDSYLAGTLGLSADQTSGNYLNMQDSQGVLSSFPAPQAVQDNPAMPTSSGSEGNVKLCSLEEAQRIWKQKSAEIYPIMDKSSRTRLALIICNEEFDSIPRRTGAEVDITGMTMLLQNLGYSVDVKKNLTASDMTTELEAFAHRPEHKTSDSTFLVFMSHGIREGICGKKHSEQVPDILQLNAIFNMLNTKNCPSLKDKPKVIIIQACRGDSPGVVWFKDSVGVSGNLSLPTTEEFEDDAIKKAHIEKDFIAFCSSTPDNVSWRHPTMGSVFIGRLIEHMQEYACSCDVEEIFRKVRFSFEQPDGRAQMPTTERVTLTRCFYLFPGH
In words: Inhibition of pronase-mediated caspase-1 degradation in HEK293 cell lysate at 5 uM measured after 30 mins by DARTS based Western blot analysis. In kind it is cell-free. A digest of the protocol: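 DARTS assay: cell lysates pretreated with compound, then digested with different Pronase concentrations. Caspase-1 stability read by immunoblot against a histone H3 control.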

A further assay concerns Mus musculus. Put plainly: Antiinflammatory activity against LPS-induced sepsis C57BL/6J mouse model assessed as reduction in serum IL-1beta level at 20 mg/kg, iv administered as single dose for 1 hr prior to LPS challenge and measured after 24 hrs of compound treatment by ELISA. It is filed as functional, organism-based.

The source made the active and inactive calls. The calls are words filed in the database; no cut-off is given here.

In the case of `CCOC(CN1C(=O)C(NC(=O)Nc2ccc(C)cc2)(C(F)(F)C(=O)Nc2ccc(C)cc2)c2ccccc21)OCC` (configuration not stated), in the assay on BMDM, the inhibition result was “Dose-dependent effect”. Further, the result in assay [1] was inactive. For the same compound, the inhibition result (in assay [2]; in the assay with J774.A1; at Caspase-4 (Mus musculus); at Caspase-1 (Homo sapiens)) was “Active” each time. Also, the outcome in the assay with Mus musculus was Active.

For the origin of these results see ChEMBL document CHEMBL4619791, “3-Difluoroalkyl Quaternary Oxindoles Inhibit Macrophage Pyroptosis by Blocking Inflammasome Recruitment of Caspase-1” (ACS Med Chem Lett, 2020).
